Consider 14 compounds from ChEMBL document CHEMBL2010781, “2-Amidino analogs of glycine-amiloride conjugates: inhibitors of urokinase-type plasminogen activator” (Bioorg Med Chem Lett, 2012).

The nature of assay [1]: Inhibition of trypsin using tosyl-Gly-Pro-Lys-pNA as substrate by spectrophotometry.
For assay [2], the target named is Urokinase-type plasminogen activator (Homo sapiens, UniProt P00749). In words: Inhibition of urokinase-type plasminogen activator using Glt-Gly-Arg-AMC as substrate by spectrofluorometry.
In the next assay the target is Plasminogen (Homo sapiens, UniProt P00747). In words: Inhibition of plasmin using tosyl-Gly-Pro-Lys-pNA as substrate by spectrophotometry.
Chain of Plasminogen (P00747 97-580 limits assumed): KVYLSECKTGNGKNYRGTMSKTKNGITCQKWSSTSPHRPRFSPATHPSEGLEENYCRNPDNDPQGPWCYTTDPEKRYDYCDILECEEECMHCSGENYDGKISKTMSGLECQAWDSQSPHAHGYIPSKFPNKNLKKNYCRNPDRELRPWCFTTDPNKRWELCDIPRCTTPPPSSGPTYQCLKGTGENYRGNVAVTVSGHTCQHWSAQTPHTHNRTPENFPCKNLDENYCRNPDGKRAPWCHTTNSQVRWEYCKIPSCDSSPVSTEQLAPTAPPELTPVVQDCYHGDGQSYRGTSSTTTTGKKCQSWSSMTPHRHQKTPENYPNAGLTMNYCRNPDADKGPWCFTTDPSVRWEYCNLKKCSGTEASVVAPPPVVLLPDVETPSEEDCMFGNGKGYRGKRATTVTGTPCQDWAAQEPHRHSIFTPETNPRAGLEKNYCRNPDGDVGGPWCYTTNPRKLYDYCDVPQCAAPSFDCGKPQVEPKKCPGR
Chain of Plasminogen (P00747 581-810 limits assumed): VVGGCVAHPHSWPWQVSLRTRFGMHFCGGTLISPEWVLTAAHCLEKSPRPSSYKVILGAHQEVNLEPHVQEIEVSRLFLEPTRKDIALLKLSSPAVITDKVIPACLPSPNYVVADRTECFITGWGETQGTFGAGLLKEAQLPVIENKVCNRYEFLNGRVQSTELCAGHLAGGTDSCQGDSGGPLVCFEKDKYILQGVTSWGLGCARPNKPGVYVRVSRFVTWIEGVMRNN
The subject of another assay is U-87MG ATCC. As to the kind of experiment: Cytotoxicity against human U87 cells by lactate dehydrogenase assay. The format is functional, cell-based. The gist of the method: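 Cytotoxicity was read as release of cytosolic LDH from dying cells, following the kit manufacturer's protocol.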
Assay [3] has as its target Tissue-type plasminogen activator (Homo sapiens, UniProt P00750). As to the kind of experiment: Inhibition of tPA using CH3SO2-D-HHT-Gly-Arg-pNA as substrate by spectrophotometry.
Assay [4] can be described thus: Cytotoxicity against human U87 cells at 250 uM after 72 hrs by lactate dehydrogenase assay. Format: functional, U-87MG ATCC. The method, boiled down:
(§1)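 Cell death was scored as cytosolic LDH released into the medium, using the kit manufacturer's LDH protocol.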

Assay [5] can be described thus: Cytotoxicity against human U87 cells at 250 uM after 24 hrs by lactate dehydrogenase assay. Format: functional, U-87MG ATCC. The gist of the method: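 Human U87 glioma cells seeded at ten thousand per well and exposed to drug for 24–48 h at 37°C under 5% CO2. Cell death was read as cytosolic lactate dehydrogenase released from dying cells, assayed following the kit manufacturer's protocol.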

The nature of assay [6]: Cytotoxicity against human U87 cells at 100 uM after 72 hrs by lactate dehydrogenase assay. The format is functional, U-87MG ATCC. As to conditions: in the assay text read “24 hrs” for “72 hrs”. The method, boiled down:
as §1

Activity calls are given as the source filed them. The rule behind the calls is not given here.

Chain of Tissue-type plasminogen activator (P00750 whole entry): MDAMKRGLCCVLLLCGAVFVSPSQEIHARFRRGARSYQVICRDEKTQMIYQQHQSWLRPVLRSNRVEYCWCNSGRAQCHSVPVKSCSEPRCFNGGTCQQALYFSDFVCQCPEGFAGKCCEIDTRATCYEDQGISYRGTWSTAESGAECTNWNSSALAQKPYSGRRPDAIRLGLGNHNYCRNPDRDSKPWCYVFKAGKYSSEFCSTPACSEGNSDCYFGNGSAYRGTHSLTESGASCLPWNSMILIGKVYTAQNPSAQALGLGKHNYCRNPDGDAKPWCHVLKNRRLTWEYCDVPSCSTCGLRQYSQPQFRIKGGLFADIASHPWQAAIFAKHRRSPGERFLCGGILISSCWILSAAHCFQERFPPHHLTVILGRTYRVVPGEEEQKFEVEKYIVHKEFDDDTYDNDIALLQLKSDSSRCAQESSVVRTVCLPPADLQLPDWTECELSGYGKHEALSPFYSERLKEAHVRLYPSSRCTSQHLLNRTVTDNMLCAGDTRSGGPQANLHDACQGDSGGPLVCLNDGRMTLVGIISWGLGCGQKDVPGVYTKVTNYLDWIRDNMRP

Broadly, the IC50 is the concentration needed to halve the response being measured. High values mean weaker potency in that assay, low ones greater potency in that assay. On to `N=C(N)NC(=O)c1nc(Cl)c(NCC(=O)O)nc1N`, for which the half-maximal inhibitory concentration (IC50) was over 250 µM in assay [1], 17 µM in assay [2], over 250 µM on Plasminogen and over 250 µM in assay [3]. Also, the outcome in the assay with U-87MG ATCC was inactive.
As to `N=C(N)c1nc(Cl)c(NCC(=O)OCc2ccccc2)nc1N`, the IC50 in assay [1] is over 250 µM; in assay [2], 4 µM; against Plasminogen, over 250 µM; in assay [3] it was 200 µM. Further, the Activity in assay [4] is given as 50%.
For the compound `N=C(N)c1nc(Cl)c(NCC(=O)O)nc1N`, the IC50 in assay [1] was over 250 µM; in assay [2], 237 µM; in assay [3] it was over 250 µM. Also, the result in the assay with U-87MG ATCC was inactive.
Regarding `N=C(NO)c1ncc(NCC(=O)O)nc1N`, the figures for the IC50 in assay [2] and in assay [3] were 279 µM and over 250 µM, respectively.
In turn, `N/C(=N\O)c1nc(Cl)c(NCC(=O)OCc2ccccc2)nc1N` yielded an IC50 in assay [1] of over 250 µM. For the same compound, in the assay on U-87MG ATCC, the outcome was inactive.
On the same counts, the results for `N/C(=N\O)c1ncc(NCC(=O)O)nc1N` are over 250 µM and “inactive”.
As for `N/C(=N\O)c1nc(Cl)c(NCC(=O)O)nc1N`, the 50% inhibitory concentration (IC50) in assay [1] was over 250 µM. Moreover, the outcome with U-87MG ATCC was inactive.
For `N=C(NO)c1nc(Cl)c(NCC(=O)O)nc1N`, the figures for the IC50 (in assay [2]; on Plasminogen; in assay [3]) were 231 µM, over 250 µM and over 250 µM, respectively.
Consider `NC(N)=NC(=O)c1ncc(NCC(=O)O)nc1N`, for which the IC50 in assay [1] was over 250 µM; in assay [2] it was 47 µM; on Plasminogen, over 250 µM; in assay [3] it was over 250 µM. Also, the outcome with U-87MG ATCC was inactive.
For the compound `N=C(N)NC(=O)c1nc(Cl)c(N)nc1N` [AMILORIDE], the IC50 is over 250 µM in assay [1], over 250 µM on Plasminogen and 220 µM in assay [3]. For the same compound, the Activity in assay [5] came out at 50%.
Regarding `NC(N)=NC(=O)c1nc(Cl)c(NCC(=O)OCc2ccccc2)nc1N`, the half-inhibitory concentration (IC50) is over 250 µM in assay [1], 3 µM in assay [2], over 250 µM against Plasminogen and over 190 µM in assay [3]. In assay [6], the Activity came to 50%.
`NC(=O)c1nc(Cl)c(NCC(=O)OCc2ccccc2)nc1N`: the IC50 was over 250 µM in assay [1], 69 µM in assay [2] and over 250 µM in assay [3].
With `N=C(N)c1ncc(NCC(=O)O)nc1N`, the concentration for half-maximal inhibition (IC50) was over 250 µM in assay [1], 212 µM in assay [2], over 250 µM on Plasminogen and over 250 µM in assay [3]. Moreover, in the assay with U-87MG ATCC, the result was inactive.
As for `N=C(NO)c1nc(Cl)c(NCC(=O)OCc2ccccc2)nc1N`, the IC50 in assay [2] is 74 µM; against Plasminogen, over 250 µM; in assay [3], 200 µM.
